The source of these data is ChEMBL document CHEMBL3244415, “Synthesis and pharmacological properties of [5-isoleucine]-, [8-isoleucine]-, and [5,8-diisoleucine]bradykinin” (1979).

The species named for assay [1] is Rattus norvegicus. In words: Intrinsic activity at bradykinin receptor in estrous rat uterus assessed as ratio of bradykinin dose to compound dose to give 50% maximum myotropic activity. Put shortly:
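Uteri from estrous virgin rats were bathed in modified deJalon's solution with 20 mg/L CaCl2, at 30 °C, gassed with 98% O2-2% CO2. Isotonic contractions were recorded under 1 g tension. Full dose-response curves were run for bradykinin and analogue. The potency ratio was taken at the dose giving 50% maximal contraction.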

Assay [2] relates to Rattus norvegicus. In words: Vasodepressor activity in rat assessed as ratio of bradykinin dose to compound intravenous dose that produce 20 mmHg fall in mean blood pressure. The class given is functional.
The species named for another assay is Cavia porcellus. Description: Intrinsic activity at bradykinin receptor in guinea pig ileum assessed as ratio of bradykinin dose to compound dose to give 50% maximum myotropic activity. It is filed as tissue-based. In a few lines:
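Strips of terminal guinea pig ileum, 2–3 cm long, were held in Tyrode's solution at 36 °C and bubbled with 95% O2-5% CO2. Isotonic contractions were recorded under 1 g tension. Full dose-response curves were run for bradykinin and analogue. The potency ratio was taken at the dose giving 50% maximal contraction.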

Assay [3] is filed under the species Rattus norvegicus. Description: Antagonist activity at bradykinin receptor in estrous rat uterus assessed as inhibition of bradykinin-induced myotropic activity at 1 x 10^-6 M preincubated for 2 mins followed by bradykinin addition. It is filed as tissue-based. Put shortly:
(§1)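 Uteri from estrous virgin rats were suspended in modified deJalon's solution containing 20 mg/L CaCl2, kept at 30 °C and gassed with 98% O2-2% CO2. Isotonic contractions were recorded under 1 g tension. Analogue was added to the bath 2 min before various doses of bradykinin. Potency was compared at the concentration giving 50% maximal contraction.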

For assay [4], the species on record is Rattus norvegicus. In words: Vasodepressor activity in rat assessed as ratio of intraarterial dose of bradykinin to dose of compound that produce 20 mmHg fall in mean blood pressure. It is filed as functional, Artery. In a few lines:
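Male rats were anesthetized with Dial-urethan. Mean arterial pressure was recorded from the femoral artery. Drugs were given in saline by intracarotid injection. The ratio compares bradykinin and analogue doses that each lower mean pressure by 20 mmHg.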

Assay [5] is filed under the species Rattus norvegicus. In words: Antagonist activity at bradykinin receptor in estrous rat uterus assessed as inhibition of bradykinin-induced myotropic activity at 2.5 x 10^-6 M preincubated for 2 mins followed by bradykinin addition. It is filed as tissue-based. In a few lines:
as §1

Assay [6] is filed under the species Rattus norvegicus. In words: Antagonist activity at bradykinin receptor in estrous rat uterus assessed as inhibition of bradykinin-induced myotropic activity at 1 x 10^-5 M preincubated for 2 mins followed by bradykinin addition. It is filed as tissue-based. Put shortly: as §1

Active and inactive are the calls of the source. The rule behind the calls is not given here. Non-standard residues stand in square brackets, D forms with d. Residues, ends and D or L forms follow the SMILES beside them. Cha = N[C@@H](CC1CCCCC1)C(=O)O Some results are limits rather than exact numbers.

For `N=C(N)NCCC[C@H](NC(=O)[C@H](CC1CCCCC1)NC(=O)[C@@H]1CCCN1C(=O)[C@H](CO)NC(=O)[C@H](CC1CCCCC1)NC(=O)CNC(=O)[C@@H]1CCCN1C(=O)[C@@H]1CCCN1C(=O)[C@@H](N)CCCNC(=N)N)C(=O)O` (H-RPPG[Cha]SP[Cha]R-OH), the Ratio amounted to 0.33 in the assay filed under Rattus norvegicus [1], 1 with Rattus norvegicus [2] and 1 in the assay filed under Cavia porcellus.

Consider H-RPPGFSPIR-OH, for which the inhibition result in the assay listed under Rattus norvegicus [3] is “inactive”. The Ratio in the assay filed under Rattus norvegicus [4] turned out to be 0.00056.

In the case of H-RPPGISPFR-OH, the Ratio in the assay filed under Rattus norvegicus [1] stood at 0.00028; in the assay filed under Rattus norvegicus [4], 0.00018. Besides, in the assay filed under Rattus norvegicus [5], the inhibition result is “inactive”.

Regarding H-RPPGISPIR-OH, the Ratio is under 0.0002 in the assay listed under Rattus norvegicus [1] and under 0.00018 in the assay listed under Rattus norvegicus [4]. For the same compound, in the assay filed under Rattus norvegicus [6], the inhibition entry is “inactive”.
